Measured values published in ChEMBL document CHEMBL1138206, “Lead compounds for antimalarial chemotherapy: purine base analogs discriminate between human and P. falciparum 6-oxopurine phosphoribosyltransferases” (J Med Chem, 2006).
Active and inactive are the calls of the source. No cut-off for these calls is given here.

Assays:
[1] = Inhibition of Plasmodium falciparum HGXPRT at pH 7.4
[2] = test system: Plasmodium falciparum; assay: Antiplasmodial activity against Plasmodium falciparum 3D7; type: functional, organism-based
Summary of the method: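 P. falciparum 3D7 kept in erythrocyte culture. Triplicate cultures exposed to a range of purine base concentrations for 48 h, without radiolabel. Giemsa-stained blood smears examined by light microscopy to determine parasitemia. IC50 taken as the inhibition of growth, from counts of viable parasites.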

[3] = test system: Plasmodium falciparum; assay: Inhibition of [3H]hypoxanthine uptake in Plasmodium falciparum 3D7; type: functional, organism-based; settings: 3D7, 48 h
[4] = test system: Plasmodium falciparum
[5] = test system: Plasmodium falciparum; remark: listed apart in the source
[6] = test system: Plasmodium falciparum; assay: Inhibition of [3H]hypoxanthine uptake into Plasmodium falciparum 3D7 at 130 uM; type: functional, organism-based
[7] = test system: Plasmodium falciparum; assay: Antimalarial activity against Plasmodium falciparum 3D7 at 130 uM; type: functional, organism-based
[8] = test system: Plasmodium falciparum; assay: Inhibition of [3H]hypoxanthine uptake into Plasmodium falciparum 3D7 at 120 uM; type: functional, organism-based
[9] = test system: Plasmodium falciparum; assay: Antimalarial activity against Plasmodium falciparum 3D7 at 120 uM; type: functional, organism-based
[10] = test system: Plasmodium falciparum; assay: Inhibition of [3H]hypoxanthine uptake into Plasmodium falciparum 3D7 at 125 uM; type: functional, organism-based
[11] = test system: Plasmodium falciparum; assay: Antimalarial activity against Plasmodium falciparum 3D7 at 125 uM; type: functional, organism-based
[12] = Inhibition of Toxoplasma gondii 6 oxopurine phosphoribosyl transferase
[13] = test system: Plasmodium falciparum; assay: Antimalarial activity against Plasmodium falciparum; type: functional, organism-based
Summary of the method: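 P. falciparum 3D7, a laboratory-adapted isolate, was kept in erythrocyte culture. Triplicate cultures were exposed to a range of purine base concentrations with 0.5 µCi/well [3H]hypoxanthine for 48 h, and label incorporation into nucleic acids was measured. Parallel cultures without label were run for 48 h, and parasitemia was read on Giemsa-stained smears by light microscopy. IC50 was derived for each read-out.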

[14] = test system: Sphi609; assay: Inhibition of Escherichia coli Sphi609 cells expressing Plasmodium falciparum HGXPRT; type: functional, cell-based
[15] = test system: Sphi609; assay: Inhibition of Escherichia coli Sphi609 cells expressing human HGPRT; type: functional, cell-based
[16] = test system: Plasmodium chabaudi; assay: Inhibition of Plasmodium chabaudi 6 oxopurine phosphoribosyl transferase
[17] = test system: Plasmodium lophurae; assay: Inhibition of Plasmodium lophurae 6 oxopurine phosphoribosyl transferase
[18] = substrate: Nc1nc2[nH]cnc2c(=O)[nH]1; settings: Homo sapiens
[19] = substrate: Nc1nc2[nH]cnc2c(=S)[nH]1; settings: Homo sapiens
[20] = substrate: O=c1[nH]cnc2nc[nH]c12; settings: Homo sapiens
[21] = substrate: Oc1ncnc2[nH]ncc12; settings: Homo sapiens
[22] = substrate: Sc1ncnc2nc[nH]c12; settings: Homo sapiens
[23] = substrate: Nc1nc(O)c2[nH]nnc2n1; settings: Homo sapiens
[24] = substrate: Nc1nc2[nH]cnc2c(=O)[nH]1; settings: Homo sapiens; remark: listed apart in the source
[25] = substrate: Nc1nc2[nH]cnc2c(=S)[nH]1; settings: Homo sapiens; remark: listed apart in the source
[26] = substrate: O=c1[nH]cnc2nc[nH]c12; settings: Homo sapiens; remark: listed apart in the source
[27] = substrate: Oc1ncnc2[nH]ncc12; settings: Homo sapiens; remark: listed apart in the source
[28] = substrate: Sc1ncnc2nc[nH]c12; settings: Homo sapiens; remark: listed apart in the source

| Molecule | IC50 [2] [µM] | IC50 [3] [µM] | Km [4] [µM] | Km [5] [µM] | also measured |
| --- | --- | --- | --- | --- | --- |
| O=c1[nH]c(=O)c2nn[nH]c2[nH]1 | – | – | – | – | Ki [1]: ≥ 100 µM |
| O=c1[nH]cnc2[nH]nnc12 | 38 | 90 | 145 | 25.6 | – |
| O=c1[nH]c(=O)c2nc[nH]c2[nH]1 | – | – | 420 | 189 | Activity [6]: inactive; Activity [7]: inactive |
| O=c1[nH]c(=S)c2nc[nH]c2[nH]1 | – | – | – | 82 | Activity [8]: inactive; Activity [9]: inactive |
| O=c1[nH]c(S)nc2[nH]cnc12 | – | – | – | – | Activity [10]: inactive; Activity [11]: inactive |
| Nc1nc2ncnc-2c[nH]1 [2-AMINOPURINE] | – | – | – | – | Ki [12]: 60 µM |
| Nc1nc(Cl)c2nc[nH]c2n1 [6-CHLOROGUANINE] | 10 | 67 | – | 176 | – |
| Nc1nc(O)c2[nH]nnc2n1 [8-AZAGUANINE] | 18 | 6.6 | 26.6 | 12.6 | – |
| Oc1ncnc2[nH]ncc12 [ALLOPURINOL] | – | ≥ 150 | 11.7 | 10.5 | Activity [13]: inactive |
| Nc1nc2[nH]cnc2c(=O)[nH]1 [GUANINE] | 60 | 35.3 | 1.4 | 0.83 | – |
| O=c1[nH]cnc2nc[nH]c12 [HYPOXANTHINE] | – | 4.2 | 0.9 | 0.07 | – |
| Sc1ncnc2nc[nH]c12 [MERCAPTOPURINE ANHYDROUS] | 2 | 1.3 | 1.6 | 0.02 | Activity [14]: Active; Activity [15]: Active; Activity [16]: Active; Activity [17]: Active |
| Nc1nc2[nH]cnc2c(=S)[nH]1 [THIOGUANINE] | 10 | 21.3 | 1.9 | 0.75 | Activity [14]: Active; Activity [15]: Active; Activity [16]: Active; Activity [17]: Active |
| Hypoxanthine-guanine phosphoribosyltransferase (Homo sapiens), P00492 (protein) MATRSPGVVISDDEPGYDLDLFCIPNHYAEDLERVFIPHGLIMDRTERLARDVMKEMGGHHIVALCVLKGGYKFFADLLDYIKALNRNSDRSIPMTVDFIRLKSYCNDQSTGDIKVIGGDDLSTLTGKNVLIVEDIIDTGKTMQTLLSLVRQYNPKMVKVASLLVKRTPRSVGYKPDFVGFEIPDKFVVGYALDYNEYFRDLNHVCVISETGKAKYKA | – | – | – | – | Km [18]: 1.9 µM; Km [19]: 5.9 µM; Km [20]: 3.1 µM; Km [21]: 135 µM; Km [22]: 3 µM; Km [23]: 72 µM; Km [24]: 1.9 µM; Km [25]: 1.7 µM; Km [26]: 3.4 µM; Km [27]: 47.9 µM; Km [28]: 1.15 µM |
